# Rin1 Abl inh: blocks binding of human Rin1 to Abl. P00519+Q13671. TR-FRET Rin1/Abl binding, biochemical. inhibition, % at 7.35 µM. 360,000 compounds, 0.4% hits. AID 588664; in the data active = inhibition above about 5%, passing the limit was not always enough
# Tb MetRS inh: blocks T. brucei methionyl-tRNA synthetase activity; purified T. brucei MetRS, ATP depletion, Kinase-Glo luminescence; inhibition, % at 11.9 µM; 360,000 compounds, 0.4% hits; AID 624268;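 active = inhibition above a per-plate cutoff of the control wells' mean inhibition plus 3 SD, cut at about 5.5% in these data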;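 note: 0% = DMSO wells median and 100% = median of wells with control inhibitor compound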
#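 Dosing: 11.9 µM single point; system: parasite MetRS enzyme; technique: luminescence of leftover ATP; times: 15 min enzyme-compound preincubation, 2 h reaction, 10 min detection, 25 °C; replicates: each compound tested once; read-out basis: percent inhibition relative to median high and low control wells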
# UCH37 DUB inh: blocks the human deubiquitinase UCH37; purified proteasome/UCH37, Ub-AMC cleavage fluorescence; 330,000 compounds, 0.33% hits; Q9Y5K5; AID 588478; inhibition, % (concentration not given with the values);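 active = mean inhibition over replicate wells above about 20%, limit read from the data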;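 note: 0% = compound-free wells with enzyme and 100% = wells lacking proteasome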
#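 Test system – human UCH37 enzyme supplied as purified proteasome complex · Incubation – 30 min preincubation with enzyme, 25 min cleavage at room temperature · Detection – AMC fluorescence from Ub-AMC cleavage, excitation 355 nm, emission 460 nm · Benchmarks – no-proteasome wells (full inhibition) and compound-free wells (no inhibition)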
# ATG4B inh: inhibitors of human ATG4B cysteine protease; Q9Y4P1; ATG4B cleavage of LC3-PLA2, NBD-HPC fluorescence, 1 h; 340,000 compounds, 0.51% hits; inhibition, % at 8.33 µM; in the data active = inhibition above about 40%
# Target sequence (Q9Y4P1 whole entry, looked up): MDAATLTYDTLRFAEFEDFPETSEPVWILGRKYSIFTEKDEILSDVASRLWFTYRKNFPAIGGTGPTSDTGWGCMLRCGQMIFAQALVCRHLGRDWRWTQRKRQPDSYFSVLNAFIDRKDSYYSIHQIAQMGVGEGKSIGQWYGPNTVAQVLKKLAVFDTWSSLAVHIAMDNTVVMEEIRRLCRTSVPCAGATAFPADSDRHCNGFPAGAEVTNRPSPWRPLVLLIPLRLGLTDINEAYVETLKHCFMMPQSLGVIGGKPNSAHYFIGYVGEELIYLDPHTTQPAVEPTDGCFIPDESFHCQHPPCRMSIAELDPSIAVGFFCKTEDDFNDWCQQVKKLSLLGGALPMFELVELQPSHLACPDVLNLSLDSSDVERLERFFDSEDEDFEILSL
# * = called active by the depositor; x = no result shown. This is a sample that favours compounds with a hit; in the whole collection about 1.4% have one here.
SMILES,Rin1 Abl inh,Tb MetRS inh,UCH37 DUB inh,ATG4B inh
CCCc1cc(=O)[nH]c(SCc2ccc(Cl)cc2)n1,0.9,0.4,6.3,8.8
O=C(O)c1cnn2c(-c3ccccc3)ccnc12,-0.6,-2.1,-10.9,-1.9
C/C(=N\NC(=S)NCc1ccccc1)c1ccccc1F,0.5,0.0,x,-8.0
NS(=O)(=O)c1ccc(NCc2c(F)cccc2Cl)cc1,3.8,-0.2,6.9,21.8
CCCCCCN1C(=O)C(O)=C(C(C)=O)C1c1ccc(Cl)cc1 (stereo not given),-0.8,-1.1,2.5,-9.1
Cc1ccc(CNC(=O)c2ccc(CS(=O)Cc3ccccc3Cl)o2)cc1 (stereo not given),-2.1,-0.1,2.9,4.1
O=C(NCCc1ccc(O)cc1)c1ccc(Cl)cc1,0.2,0.1,31.4*,1.7
CC(=O)N1CCCc2cc(S(=O)(=O)NCc3ccc(C)cc3)ccc21,-1.7,-0.3,0.9,-19.4
O=C(CSc1nnc(SCc2ccc(Cl)cc2)s1)c1ccc2c(c1)OCO2,-1.7,-0.6,22.1*,12.8
C#CNC(=O)C1(CC=C)CCNCC1,1.7,-0.1,32.2*,-4.7
Cc1ccc(NC(=O)c2ccc(CN3CCc4ccccc4C3)cc2)cc1,-2.0,-0.9,22.2*,-0.4
CC(=O)c1cccc(OCc2cc(C(=O)NCCC3=CCCCC3)no2)c1,-0.6,-0.4,22.2*,3.0
C=CCOC(=O)C1=C[C@@H](c2ccc(C(F)(F)F)cc2)C[C@@H](OCCCCO)O1,4.4,-0.2,21.4*,-5.5
COCCNS(=O)(=O)c1ccc(-c2ccc(S(=O)(=O)NCCOC)cc2)cc1,1.1,-0.7,2.1,4.0
O=C1CC(=O)N(Cc2ccco2)C(=S)N1,3.7,1.2,5.7,46.2*
OCCCNc1ncnc2c1ncn2[C@H]1CN(Cc2cccs2)C[C@@H](CO)O1,1.5,-0.2,x,x
CCn1c(=O)cc(OCC(=O)N2CCCC2)c2ccccc21,9.0*,-0.9,1.9,2.3
O=C(O)CCCCCNC(=O)CCn1nnc2ccccc2c1=O,-1.0,-0.3,1.5,-10.0
COC(=O)c1c(C)nn(-c2ccc(OC(F)(F)F)cc2)c1-c1snnc1C,1.0,0.0,0.8,2.1
Cc1oc2c(c1C(=O)NCc1cccnc1)C(=O)c1ccccc1C2=O,x,x,21.9*,-8.4
N#C/C(=C(/O)CSc1ccccc1C(=O)O)c1nc2ccccc2s1,-1.8,-0.4,20.6*,-9.1
COc1ccc(C2Nc3ccccc3C(=O)N2NS(=O)(=O)c2ccc(C)cc2)c(OC)c1 (stereo not given),0.3,-0.2,-214.3,-5.8
CC[n+]1ccccc1/C=C/c1ccc(N(C)C)cc1,-23.1,-0.8,20.8*,3.0
c1ccc(-n2ncc3c(NC4CCCCCC4)ncnc32)cc1,1.4,0.1,5.5,-2.7
CC[n+]1c(/C=C/N(C)c2ccccc2)oc2ccc(F)cc21,-5.8,-0.1,24.3*,-2.7
SMILES,Rin1 Abl inh,Tb MetRS inh,UCH37 DUB inh,ATG4B inh
CN(CCC(=O)Nc1ccc(Br)cc1)Cc1ccccc1,-1.2,24.7*,5.0,1.1
CC1CN(c2nc3ccccn3c(=O)c2/C=C(\C#N)S(=O)(=O)c2ccccc2)CC(C)O1 (stereo not given),-9.3,-0.1,3.1,-7.8
CCOc1ccc(C(=O)Nc2cc(-c3nc4ccccc4[nH]3)ccc2C)cc1[N+](=O)[O-],2.1,13.5*,3.4,22.9
Cc1ccc(-c2nnc(SCC#CCOC(=O)c3ccco3)o2)cc1,0.9,0.0,2.6,-18.2
CC(=O)NC(CC(=O)NCCN1C(=O)S/C(=C\c2ccccc2)C1=O)c1ccccc1 (stereo not given),-2.7,-1.0,5.7,-8.0
Nc1ccc(C(=O)n2c3ccccc3c3ccccc32)cc1,1.1,-0.1,28.0*,-1.4
COCCNc1nnc(SCC(=O)c2ccc3c(c2)OCO3)s1,0.4,-0.4,3.0,4.5
CC(C)CC1C(=O)N(Cc2cn(CCC3OCCO3)nn2)CCS(=O)(=O)N1Cc1ccc(-c2ccncc2)cc1 (stereo not given),-1.4,-0.8,x,x
O=C(NCCCCCCCCNC(=O)c1cccc2ccccc12)c1cccc2ccccc12,0.7,-0.4,x,3.8
CCc1cc(Cn2nc(C(=O)O)cc2-c2ccccc2)on1,1.3,0.2,22.1*,-8.6
COCCNc1ncnc2c1ncn2[C@H]1CN(Cc2ccc(F)cc2)C[C@@H](CO)O1,0.7,-0.2,x,x
Cn1c(SCc2ccc(Br)cc2)nnc1-c1cccs1,-5.0,0.0,0.1,1.4
CCOC(=O)CSc1nnc(CNc2cccc(Cl)c2)n1C,1.7,0.4,4.3,-5.2
O=C(NCCc1ccc(Cl)cc1)Nc1cccc(Cl)c1,-0.9,7.0*,-0.9,24.4
CC[n+]1c(/C=C/c2ccc(N(C)C)cc2)ccc2ccccc21,-34.0,-3.2,23.4*,10.6
CCOC(=O)C1=C(C)N=c2s/c(=C/c3cccc([N+](=O)[O-])c3O)c(=O)n2C1c1cc(OC)c(OC)c(OC)c1 (stereo not given),-3.5,-0.8,x,-1.0
O=C(NCC1CCCO1)C1CCCN(S(=O)(=O)c2ccc(F)cc2)C1 (stereo not given),-2.0,-0.7,0.0,5.0
O=C(CSCCc1ccccn1)Nc1cccnc1,2.1,-0.1,23.1*,6.6
O=C(CN1C2=NCCN2c2ccccc21)c1ccc(Br)cc1,1.2,5.9*,1.6,0.7
NC(=O)c1nn(-c2ccccc2)nc1NC(=O)CN1CCCC1,-2.3,-0.8,-8.3,0.3
Cc1ccc(-c2nnc(NCc3nc4ccccc4[nH]3)c3ccccc23)cc1S(=O)(=O)N1CCOCC1,-0.1,12.0*,-6.0,-16.5
N#CC(c1ccccc1)N(CCCCl)C(=O)c1ccccc1 (stereo not given),1.6,-0.1,20.8*,-8.9
COc1cc(-c2c(C#N)c(N)nc3[nH]c(=S)[nH]c(=O)c23)ccc1O,0.6,-0.6,22.6*,5.9
COC(=O)C1CCN(C(=O)c2cc(-c3ccc(Cl)s3)nc3ccccc23)CC1,-2.0,-0.3,-171.6,-24.6
CC(=O)C1=C(O)C(=O)N(CCN(C)C)C1c1ccc(Cl)cc1 (stereo not given),4.0,-0.2,24.4*,14.6
SMILES,Rin1 Abl inh,Tb MetRS inh,UCH37 DUB inh,ATG4B inh
Cc1c(C#N)c(O)n(CCO)c(=O)c1N=Nc1ccc(S(N)(=O)=O)cc1,-8.1,1.0,20.6*,-3.4
C/C(C=Nn1c(-c2ccco2)n[nH]c1=S)=C\c1ccccc1,x,x,2.0,x
COc1ccc(C(Nc2ccccn2)c2oc(CO)cc(=O)c2O)cc1 (stereo not given),7.4*,0.7,4.7,5.3
Nc1c(Cl)ncnc1N/N=C/c1ccc2ccccc2n1,6.4*,0.7,x,-24.5
C=CCc1cccc(CNc2nc3ccccc3n2CC)c1O,-4.1,39.8*,1.8,3.5
O=C(COc1ncnc2c(Cl)cc(Cl)cc12)N1CCCCC1,0.0,-0.6,-0.8,-3.2
O=C(O)c1cc(N=Nc2c(O)ccc3ccccc23)cc(C(=O)O)c1,-2.5,-0.1,26.4*,1.7
COCCN1C=C2C(=O)C(C)(OC(=O)CCc3ccccc3)C(=O)C=C2C=C1c1ccc(C#N)cc1 (stereo not given),1.4,-0.4,2.3,-8.9
O=c1[nH]c(Nc2ccc(F)cc2)cc2ccccc12,0.8,16.8*,-112.8,33.1
CCn1c(/C=C/N(C)c2ccccc2)[n+](CC)c2ccc(Cl)cc21,-0.7,-0.5,22.8*,-5.8
Cc1ccc(C(=O)NN=C/C=C/c2ccccc2)o1,x,x,21.1*,x
